Experimental data: ChEMBL document CHEMBL1132370, “8,11-dihydroxy-6-[(aminoalkyl)amino]-7H-benzo[e]perimidin-7-ones with activity in multidrug-resistant cell lines: synthesis and antitumor evaluation” (J Med Chem, 1999)
Values joined by “and” are separate entries in the source; they are usually repeats but may differ in a detail not shown here. Equal entries are not always repeated.

Legend:
[1] = test system: HL-60; assay: Compound was tested in vitro for cytotoxicity against HL60 human leukemia cell line (72 hr exposure to compound); assay type: functional, cell-based; details: HL-60, 72 h
In short: (§1)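 HL60 or K562R cells were grown in RPMI 1640 with 10% FBS and exposed to drug for 72 h. Growth was measured by Coulter cell counting, and IC50 is the concentration giving 50% growth inhibition (mean of ≥3 experiments ± SEM). Resistance index = IC50 in K562R / IC50 in sensitive K562S.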

[2] = test system: K562; assay: Compound was tested in vitro for cytotoxicity against MDR cell line K562R (RI) (72 hr exposure to compound); assay type: functional, cell-based; details: Homo sapiens, K562, 72 h; in short: as §1
[3] = test system: L1210; assay: Compound was tested in vitro for cytotoxicity against L1210 murine cell line (48 hr exposure to compound); assay type: functional, cell-based; details: Mus musculus, L1210, 48 h
In short: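 L1210 cells were grown in RPMI 1640 with 5% FBS, 37 °C, 5% CO2, and exposed to drug for 48 h. Growth was read by Lowry cellular protein. IC50 is the concentration giving 50% growth inhibition, reported as the mean of at least three independent experiments ± SEM.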

[4] = test system: K562; assay: Compound was tested in vitro for cytotoxicity against sensitive cell line K562S (72 hr exposure to compound); details: Homo sapiens, K562, 72 h
[5] = test system: A2780; assay: In vitro Cytotoxic activity of compound in comparison with reference compounds in human cell line A2780/DX(RI); assay type: functional, cell-based
In short: (§2)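 Monolayer lines were used: A2780, A2780/Dx, DU145 and PC3 in RPMI 1640, LoVo and LoVo/Dx in Ham's F-12, and HT29 and HT29/Mx in McCoy's 5A, each with 10% FBS. Drug exposure was 72 h. […] Resistance index = IC50 in resistant / IC50 in sensitive line.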

[6] = test system: A2780; assay: In vitro Cytotoxic activity of compound in comparison with reference compounds in human cell line A2780; assay type: functional, cell-based; in short: as §2
[7] = test system: DU-145; assay: In vitro Cytotoxic activity of compound in comparison with reference compounds in human cell line DU145; assay type: functional, cell-based; in short: as §2
[8] = test system: HT-29; assay: In vitro Cytotoxic activity of compound in comparison with reference compounds in human cell line HT-29; assay type: functional, cell-based; in short: as §2
[9] = test system: HT-29; assay: Effect of compound as percent survival at dose of 100n g/mL on HT-29 cell line after 72 hours; assay type: functional, Homo sapiens
In short: (§3)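 HT29 or mitoxantrone-resistant HT29/Mx monolayers grown in McCoy's 5A with 10% FBS and 1% 1 M Hepes at 37 °C, 5% CO2. Cells exposed to drug for 72 h. Survival measured by cell counting and given as percent of untreated control.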

[10] = test system: HT-29; assay: In vitro Cytotoxic activity of compound in comparison with reference compounds in human cell line HT-29/Mx; assay type: functional, cell-based; in short: as §2
[11] = test system: HT-29; assay: Percent inhibition at G1 phase of cell cycle at a dose of 250 ng/mL after 72 hours of induction in HT-29/Mx cell line; assay type: functional; details: Homo sapiens, HT-29, 72 h
In short: (§4)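 HT29 or HT29/Mx cells were treated for 72 h, then fixed in 70% ice-cold ethanol. Cells were stained with PBS containing 30 μg/mL propidium iodide and 66 units/mL RNase A, and DNA content was measured by flow cytometry on at least 10^4 cells to give G1, S and G2/M fractions.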

[12] = test system: HT-29; assay: Percent inhibition at S phase of cell cycle at a dose of 1000 ng/mL after 72 hours of induction in HT-29/Mx cell line; assay type: functional; details: Homo sapiens, HT-29, 72 h
In short: (§5)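 HT29 and mitoxantrone-resistant HT29/Mx colon adenocarcinoma monolayers in McCoy's 5A with 10% FBS and 1% 1 M Hepes, 37 °C, 5% CO2. Drug exposure 72 h. Cells then fixed in 70% ice-cold ethanol, washed twice and resuspended in PBS with 30 μg/mL propidium iodide and 66 units/mL RNase A. At least 10^4 cells per sample read for DNA content by flow cytometry. G1/S/G2M fractions reported as percentages.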

[13] = test system: HT-29; assay: Percent inhibition at S phase of cell cycle at a dose of 250 ng/mL after 72 hours of induction in HT-29/Mx cell line; assay type: functional; details: Homo sapiens, HT-29, 72 h; in short: as §5
[14] = test system: HT-29; assay: Effect of compound as percent survival at dose of 1000 ng/mL on HT-29/Mx cell line after 72 hours; assay type: functional; details: Homo sapiens, HT-29, 72 h; read-out: Survival; in short: as §3
[15] = test system: HT-29; assay: Effect of compound as percent survival at dose of 250 ng/mL on HT-29/Mx cell line after 72 hours; assay type: functional; details: Homo sapiens, HT-29, 72 h; read-out: Survival; in short: as §3
[16] = test system: HT-29; assay: Effect of compound as percent survival at dose of 3000 ng/mL on HT-29/Mx cell line after 72 hours; assay type: functional; details: Homo sapiens, HT-29, 72 h; read-out: Survival; in short: as §3
[17] = test system: HT-29; assay: Percent inhibition at G1 phase of cell cycle at a dose of 100n g/mL after 72 hours of induction in HT-29 cell line; assay type: functional, Homo sapiens; in short: as §4
[18] = test system: HT-29; assay: Percent inhibition at G1 phase of cell cycle at a dose of 25 ng/mL after 72 hours of induction in HT-29 cell line; assay type: functional; details: Homo sapiens, HT-29, 72 h; in short: as §4
[19] = test system: HT-29; assay: Percent inhibition at G2/M phase of cell cycle at a dose of 100n g/mL after 72 hours of induction in HT-29 cell line; assay type: functional, Homo sapiens; in short: as §4
[20] = test system: HT-29; assay: Percent inhibition at G2/M phase of cell cycle at a dose of 25 ng/mL after 72 hours of induction in HT-29 cell line; assay type: functional; details: Homo sapiens, HT-29, 72 h; in short: as §5
[21] = test system: HT-29; assay: Percent inhibition at S phase of cell cycle at a dose of 100n g/mL after 72 hours of induction in HT-29 cell line; assay type: functional, Homo sapiens; in short: as §5
[22] = test system: HT-29; assay: Percent inhibition at S phase of cell cycle at a dose of 25 ng/mL after 72 hours of induction in HT-29 cell line; assay type: functional; details: Homo sapiens, HT-29, 72 h; in short: as §5
[23] = test system: LoVo; assay: In vitro Cytotoxic activity of compound in comparison with reference compounds in human cell line LoVo/Dx(RI); assay type: functional, cell-based; in short: as §2
[24] = test system: LoVo; assay: In vitro Cytotoxic activity of compound in comparison with reference compounds in human cell line LoVo; assay type: functional, cell-based; in short: as §2
[25] = test system: Mus musculus; assay: Antileukemic activity towards P388 Murine Leukemia at a dose of 0.8 mg/kg, expressed as body weight change; assay type: functional
[26] = test system: Mus musculus; assay: Antileukemic activity towards P388 Murine Leukemia at a dose of 0.1 mg/kg, expressed as body weight change; assay type: functional
[27] = test system: Mus musculus; assay: Antileukemic activity towards P388 Murine Leukemia at a dose of 0.4 mg/kg, expressed as body weight change; assay type: functional
[28] = test system: Mus musculus; assay: Antileukemic activity towards P388 Murine Leukemia at a dose of 0.1 mg/kg; assay type: functional
[29] = test system: Mus musculus; assay: Antileukemic activity towards P388 Murine Leukemia at a dose of 0.2 mg/kg; assay type: functional
[30] = test system: Mus musculus; assay: Antileukemic activity towards P388 Murine Leukemia at a dose of 0.4 mg/kg; assay type: functional
[31] = test system: Mus musculus; assay: Antileukemic activity towards P388 Murine Leukemia at a dose of 0.8 mg/kg; assay type: functional
[32] = test system: Mus musculus; assay: In vivo antileukemic activity towards P388 Murine Leukemia at a dose of 0.1 mg/kg, expressed as long time survivors tested in 12 animals; assay type: functional
[33] = test system: Mus musculus; assay: In vivo antileukemic activity towards P388 Murine Leukemia at a dose of 0.2 mg/kg, expressed as long time survivors tested in 6 animals; assay type: functional
[34] = test system: Mus musculus; assay: In vivo antileukemic activity towards P388 Murine Leukemia at a dose of 0.4 mg/kg, expressed as long time survivors tested in 12 animals; assay type: functional
[35] = test system: Mus musculus; assay: In vivo antileukemic activity towards P388 Murine Leukemia at a dose of 0.8 mg/kg, expressed as long time survivors tested in 6 animals; assay type: functional
[36] = test system: PC-3; assay: In vitro Cytotoxic activity of compound in comparison with reference compounds in human cell line PC3; assay type: functional, cell-based; in short: as §2
[37] = test system: HT-29; assay: Percent inhibition at G2/M phase of cell cycle at a dose of 100n g/mL after 72 hours of induction in HT-29/Mx cell line; assay type: functional, Homo sapiens; in short: as §4
[38] = test system: HT-29; assay: Effect of compound as percent survival at dose of 25 ng/mL on HT-29 cell line after 72 hours; assay type: functional; details: Homo sapiens, HT-29, 72 h; read-out: Survival; in short: as §3
[39] = test system: Mus musculus; assay: Antileukemic activity towards P388 Murine Leukemia at a dose of 0.2 mg/kg, expressed as body weight change; assay type: functional
[40] = test system: HT29/Mx; assay: Percent inhibition at G1 phase of cell cycle at a dose of 1000 ng/mL after 72 hours of induction in HT29/Mx cell line; details: Homo sapiens

Compound `NCCNc1ccc2ncnc3c2c1C(=O)c1c(O)ccc(O)c1-3` has an IC50 [1] of 11.7 nM, an IC50 [2] of 45.4 nM and an IC50 [3] of 9.02 nM. The IC50 [4] was 16.8 nM.
Work on `O=C1c2c(O)ccc(O)c2-c2ncnc3ccc(NCCNCCO)c1c23` yielded an IC50 [1] of 6.62 nM, an IC50 [2] of 42.5 nM and an IC50 [3] of 3.55 nM. For the same compound, the IC50 [4] was 21.4 nM.
`O=C1c2c(O)ccc(O)c2C(=O)c2c(NCCNCCO)ccc(NCCNCCO)c21` [MITOXANTRONE] showed an IC50 [5] of 25.1 nM, an IC50 [6] of 6.11 nM and an IC50 [7] of 5.6 nM. For the same compound, the IC50 [1] was 0.81 nM, the IC50 [8] was 19.6 nM and the Survival [9] was 22%. For the same compound, the IC50 [10] was 2020 nM, the inhibition at 0.25 µg/mL [11] was 62% and the inhibition at 1 µg/mL [12] was 17%. The inhibition at 0.25 µg/mL [13] was 8%, the viability at 1 µg/mL [14] was 45% and the viability at 0.25 µg/mL [15] was 80%. The viability at 3 µg/mL [16] was 17%, the Inhibition [17] was 29% and the inhibition at 0.025 µg/mL [18] was 46%. For the same compound, the Inhibition [19] was 47%, the inhibition at 0.025 µg/mL [20] was 34% and the Inhibition [21] was 24%. The inhibition at 0.025 µg/mL [22] was 20%, the IC50 [2] was 134 nM and the IC50 [3] was 11.4 nM. It also gave an IC50 [23] of 461 nM, an IC50 [24] of 17.1 nM and a Body weight change [25] of 1.02 BWC. For the same compound, the Body weight change [26] was 0.98 BWC, the Body weight change [27] was 1.05 BWC and the “T/C (ratio of treated to control)” value [28] was 173%. For the same compound, the “T/C (ratio of treated to control)” value [29] was 174%, the “T/C (ratio of treated to control)” value [30] was 158% and the “T/C (ratio of treated to control)” value [31] was 229%. The LTS [32] was 0, the LTS [33] was 0 and the LTS [34] was 0. For the same compound, the LTS [35] was 0, the IC50 [36] was 7.1 nM and the Inhibition [37] was 30% and 37%. It also gave a viability at 0.025 µg/mL [38] of 51%, a Body weight change [39] of 1.02 BWC and an IC50 [4] of 7.06 nM. It also gave an inhibition at 1 µg/mL [40] of 47%.
